System: Rattus norvegicus
Experiment: Toxicity in water-deprived Sprague-Dawley rat assessed as effect on water drinking time during nonpunished period at 20 mg/kg, po by Vogel conflict test
Format: organism-based
Conditions: in vivo
How it was run: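 Water-deprived male Sprague-Dawley rats (n = 6–8) drank during unpunished and punished periods, with licking suppressed by mild shock in punished periods. Compounds were given 30 min before testing. Analysis was ANOVA with Dunnett's test.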

CNC1=Nc2ccc(Cl)cc2C(c2ccccc2)=[N+]([O-])C1 [CHLORDIAZEPOXIDE]
Activity: Non-Toxic

Source: ChEMBL document CHEMBL4041524, “Synthesis and Characterization of a Novel γ-Aminobutyric Acid Type A (GABAA) Receptor Ligand That Combines Outstanding Metabolic Stability, Pharmacokinetics, and Anxiolytic Efficacy” (J Med Chem, 2016)
